Most compounds without a hit are left out; they make up all but 0.83% or so of the library.
RGS7-Gao reg – modulates binding of RGS7 to human Galphao. P09471. Multiplexed bead flow cytometry; actives lie on both sides. binding response (% of control), % at 10 µM. 220,000 compounds, 0.35% hits. AID 1439; in the data active means binding response below about 49% or above about 150%; inconclusive means no clear call, values can overlap the other calls; inactive means in between;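 further: fluorescent Galphao held in activated GDP-AlF4 state binding bead-coupled RGS7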
Target sequence (P09471 whole entry, looked up): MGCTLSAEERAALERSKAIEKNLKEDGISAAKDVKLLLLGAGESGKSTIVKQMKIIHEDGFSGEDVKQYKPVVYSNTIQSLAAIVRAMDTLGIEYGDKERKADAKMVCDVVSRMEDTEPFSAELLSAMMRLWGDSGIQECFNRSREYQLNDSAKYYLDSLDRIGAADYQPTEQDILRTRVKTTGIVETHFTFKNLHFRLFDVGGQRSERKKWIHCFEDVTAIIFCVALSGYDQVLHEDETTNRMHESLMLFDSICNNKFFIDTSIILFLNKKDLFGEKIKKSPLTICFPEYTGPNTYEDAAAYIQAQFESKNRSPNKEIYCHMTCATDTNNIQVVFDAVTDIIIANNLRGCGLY
ABCB1 inh – inhibitors of human ABCB1 transporter, ABCG2 counter-screen; CCRF-Adr cells, JC-1 efflux, flow cytometry; inhibition, % at 6.6 µM; 190,000 compounds, 0.067% hits; P08183; AID 1326; in the data active means inhibition above about 40%;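 further: 0% = vehicle and 100% = reference inhibitor; higher value means more JC-1 retained so stronger ABCB1 efflux block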
RGS4-Gao reg – modulates binding of RGS4 to human Galphao; 220,000 compounds, 0.33% hits; binding response (% of control), % at 10 µM; P09471; Multiplexed bead flow cytometry; actives lie on both sides; AID 1415; in the data active means binding response below about 49% or above about 150%; inactive means in between;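 further: fluorescent Galphao activated with aluminum fluoride binding bead-coupled RGS4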
RGS16-Gao – RGS16-Galphao interaction regulator (human); binding response (% of control), % at 10 µM; AID 1441; 220,000 compounds, 0.38% hits; O15492+P09471; bead-based flow cytometry RGS16-Galphao binding, fluorescence; actives lie on both sides;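 further: Galphao activated by GDP with aluminum fluoride before binding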
RGS8-Gao reg – regulators of human RGS8-Galphao interaction; response (percent of control binding), % at 10 µM; 220,000 compounds, 0.34% hits; multiplexed bead flow cytometry, RGS8-Galphao binding; actives lie on both sides; in the data active means response below about 60% or above about 140%; inactive means in between;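 further: Galphao activated as the GDP aluminium fluoride complex binding bead-coupled RGS8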
ABCG2 block – blocks JC-1 efflux by human ABCG2 transporter | inhibition, % at 6.6 µM | 190,000 compounds, 0.1% hits | AID 1325 | IgMXP3 cells, flow cytometry | Q9UNQ0;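 active means inhibition above 80%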;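 further: 0% = DMSO and 100% = nicardipine control wells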
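Times: 10 min at 25 °C | Test system: Two drug-resistant human cell lines, ABCG2 and ABCB1 | Quantity: 3 million cells/mL final, two lines in 1:1 ratio | Signal: Flow cytometry, 530 nm JC-1 signal | Dosing: Compound at 6.6 µM | Controls: Nicardipine and DMSO wells | Reagent: JC-1 as fluorescent efflux pump substrate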
RGS4-Gao HTS – modulates binding between human RGS4 and Galphao | shares compounds with RGS16-Gao | multiplexed bead flow cytometry, RGS–Galpha-o binding | RGS4–Galpha-o binding response, % at 10 µM | 1,600 compounds, 99% hits;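 further: fluorescently labeled Galpha-o bound to GDP with aluminium fluoride binding biotinylated RGS beads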
Target sequence (P09471 whole entry, looked up): as above
Target sequence (P49798 whole entry, looked up): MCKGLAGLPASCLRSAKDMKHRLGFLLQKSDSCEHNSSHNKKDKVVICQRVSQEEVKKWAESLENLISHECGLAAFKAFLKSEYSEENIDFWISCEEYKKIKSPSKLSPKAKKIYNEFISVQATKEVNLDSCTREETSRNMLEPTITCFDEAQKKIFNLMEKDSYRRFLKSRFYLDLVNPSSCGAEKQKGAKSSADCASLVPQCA
Avidin counter – biotin-avidin bead binding disruption counter-screen; shares compounds with RGS16-Gao; streptavidin beads, fluorescein-biotin binding, flow cytometry; inhibition, % at 10 µM; 1,700 tested, under 10 active; AID 1783;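 active means inhibition above 50%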;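 further: median green fluorescence of gated singlet beads compared with DMSO control wells; 0% = DMSO wells and 100% = complete loss of bead fluorescence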
RGS8-Gao single – RGS8-Galphao interaction regulation, single point confirmation. binding response (% of control), % at 10 µM. 1,700 compounds, 3% hits. shares compounds with RGS16-Gao. bead-based flow cytometry RGS8-Galphao binding, fluorescence; actives lie on both sides; in the data active means binding response below about 72% or above about 130%; inactive means in between;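 further: Galphao activated as GDP AlF4 complex before binding bead RGS8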
RGS7-Gao confirm – RGS7-Galphao interaction regulation, single point confirmation; response (percent of control binding), % at 10 µM; 1,700 compounds, 7.8% hits; shares compounds with RGS16-Gao; bead-based flow cytometry RGS7-Galphao binding; actives lie on both sides; AID 1837; in the data active means response below about 75% or above about 130%; inactive means in between;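 further: fluorescent Galphao activated with GDP and aluminum fluoride binding bead-coupled RGS7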
RGS16-Gao conf – confirmation of regulators of human RGS16-Galphao interaction; shares compounds with RGS16-Gao; bead-based flow cytometry, RGS16-Galphao binding; actives lie on both sides; response (% of control binding), % at 10 µM; 1,700 compounds, 4% hits; AID 1838; in the data active means response below about 74% or above about 130%; inactive means in between;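 further: Galphao activated as the GDP aluminium fluoride complex binding bead-coupled RGS16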
RGS4-Gao single – RGS4-Galphao interaction regulation, single point confirmation; RGS4-Galphao binding, multiplexed bead flow cytometry; actives lie on both sides; shares compounds with RGS16-Gao; 1,700 compounds, 4% hits; binding response (% of control), % at 10 µM; in the data active means binding response below about 74% or above about 130%; inactive means in between
RGS19-Gao single – RGS19-Galphao interaction regulation, single point confirmation; shares compounds with RGS16-Gao; bead-based flow cytometry RGS19-Galphao binding; actives lie on both sides; response (percent of control binding), % at 10 µM; 1,700 compounds, 5% hits; AID 1841; in the data active means response below about 50% or above about 160%; inactive means in between;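 further: 100% = no compound control and 0% = blank background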
An asterisk follows results filed as active; ? = inconclusive; / = no result given; [ ] = remark or other dose. Unless noted, how the calls were made is not given here.

SMILES	RGS7-Gao reg	ABCB1 inh	RGS4-Gao reg	RGS16-Gao	RGS8-Gao reg	ABCG2 block	RGS4-Gao HTS	Avidin counter	RGS8-Gao single	RGS7-Gao confirm	RGS16-Gao conf	RGS4-Gao single	RGS19-Gao single
Cc1ccc(C(=O)NC(O)C(Cl)Cl)cc1 (stereo not given)	113.0	1.6	161.4*[activator]	175.1*[activator]	103.9	2.1	/	2.1	103.4	102.9	101.7	101.7	106.8
NC(=O)CC(NC(=O)Cc1ccc(Br)cc1)c1ccc(NCCc2cccc(F)c2)c([N+](=O)[O-])c1 (stereo not given)	?	/	104.9	99.5	98.8	/	/	/	/	/	/	/	/
Cc1cc(C(=O)CSC(C)c2nc3ccccc3c(=O)[nH]2)c(C)n1C (stereo not given)	106.8	0.9	110.2	104.8	103.5	0.9	/	/	/	/	/	/	/
Cc1ccc(Cl)cc1N1CCN(Cc2cc(=O)n3ccsc3n2)CC1	102.0	0.1	99.5	102.0	99.3	1.1	/	/	/	/	/	/	/
COc1ccccc1NC(=O)Cn1nnc(-c2ccccc2NC(=O)c2ccco2)n1	/	0.2	/	/	/	1.2	/	-1.0	103.3	103.3	103.0	105.4	101.2
C=C(C)c1cccc(C(C)(C)NC(=O)NCC2COCCO2)c1 (stereo not given)	100.1	-0.1	101.7	103.3	100.0	25.5	/	/	/	/	/	/	/
Cc1ccc2nc(-c3ccc(NC(=O)CNC4CC4)cc3)sc2c1	217.1*[activator]	0.2	108.1	83.0	90.5	1.0	108.1*	-0.2	97.7	94.6	97.1	97.2	90.9
COC(=O)c1nc(-n2nc(C)cc2C)ccc1Cl	100.0	0.4	100.4	109.7	99.7	2.7	/	/	/	/	/	/	/
Cc1nnc(NC(=O)c2cccc(S(=O)(=O)N3CCc4ccccc43)c2)s1	99.7	0.0	103.4	107.6	101.4	0.6	/	/	/	/	/	/	/
O=S(=O)(NCc1cc(-c2ccccc2Cl)no1)c1ccc(Cl)cc1	101.9	0.0	97.0	99.4	96.3	0.3	/	/	/	/	/	/	/
COC(=O)c1cc(C)sc1NC(=O)c1cccnc1	/	-0.2	/	/	/	12.1	/	2.5	99.6	101.3	98.9	100.3	99.2
Cc1ccc(C)c(S(=O)(=O)Nc2ccccc2C(=O)Nc2cc(C)on2)c1	106.5	0.3	101.9	110.0	100.6	4.3	/	/	/	/	/	/	/
COCCCN1CN(Cc2ccccc2)CNC1=S	83.0	-0.5	78.8	-3.3*	72.1	-6.1	78.8*	0.2	99.3	100.0	100.5	98.9	93.7
COC(=O)c1c(C(=O)NCc2ccccc2)ncn1CC(O)COc1ccccc1 (stereo not given)	85.9	0.7	58.0	-175.5*	95.6	1.4	58.0*	-0.5	83.1	73.7*	79.5	79.0	74.8
CC(C)(C)NS(=O)(=O)c1ccc(NS(=O)(=O)c2ccc(F)cc2)cc1	98.9	0.7	100.9	97.9	99.7	1.6	/	/	/	/	/	/	/
CCc1nnc(NC(=O)c2cccc(S(=O)(=O)N3CCc4ccccc43)c2)s1	22.9*	0.5	28.2*	3.0*	18.7*	2.8	/	-2.5	99.7	91.4	99.8	98.0	95.4
COc1cc(NC(=O)c2ccc(COc3ccccc3Br)o2)cc(OC)c1OC	126.4	1.2	148.8	208.3*[activator]	111.8	9.2	148.8*	2.4	95.7	91.4	93.7	95.4	81.6
CCc1cc(=O)oc2c(C)c(OCC(=O)N3CCCc4ccccc43)ccc12	118.5	4.2	133.1	565.0	159.1*[activator]	9.8	133.1*	-0.8	99.1	98.2	97.5	100.2	103.1
CCNc1ccc2noc3c2c1C(=O)c1ccccc1-3	45.6*	0.6	46.6*	42.7	55.0*	0.9	/	0.1	68.8*	62.9*	65.8*	68.8*	115.9
O=C1CC(c2ccc(S(=O)(=O)NCCOc3ccccc3)cc2)CN1 (stereo not given)	/	0.4	/	/	/	2.5	/	1.7	101.1	96.9	99.8	97.4	103.0
O=C(O)CCCCCNS(=O)(=O)c1c(Cl)cccc1Cl	102.9	0.2	101.2	120.5	107.5	0.6	/	/	/	/	/	/	/
COC(=O)c1[nH]c(C)c(/C(O)=C2\C(=O)C(=O)N(CCN3CCOCC3)C2c2ccc(C)o2)c1C (stereo not given)	?	/	96.5	95.0	96.4	/	/	/	/	/	/	/	/
O=C(c1ccco1)N(CCC(c1ccccc1)c1ccco1)Cc1ccco1 (stereo not given)	14.0*	0.4	22.8*	2.3*	12.0*	0.5	/	2.1	105.0	90.6	99.5	92.8	84.8
Cc1ccc(C2C(/C=C3/SC(=S)NC3=O)=C(c3cccs3)Oc3ccccc32)cc1 (stereo not given)	103.9	0.7	109.8	121.8	109.0	-1.7	/	/	/	/	/	/	/
CC(CCC(=O)O)C1CC[C@@]2(C)C3C(=O)CC4C(C)(C)C(O)CC[C@]4(C)C3C(=O)C[C@]12C (stereo not given in full)	?	/	88.8	99.7	56.8*	/	88.8*	-0.9	100.0	96.7	100.3	98.7	90.2
SMILES	RGS7-Gao reg	ABCB1 inh	RGS4-Gao reg	RGS16-Gao	RGS8-Gao reg	ABCG2 block	RGS4-Gao HTS	Avidin counter	RGS8-Gao single	RGS7-Gao confirm	RGS16-Gao conf	RGS4-Gao single	RGS19-Gao single
CN(Cc1ccccc1)C(=O)c1cccc(N2C(=O)NC3CC2(C)Oc2ccccc23)c1 (stereo not given)	102.3	-0.1	99.2	107.1	104.5	-4.3	/	/	/	/	/	/	/
Cc1cccc(-n2c(N)cc(=O)nc2SCC(=O)Nc2nnc(C)s2)c1	100.6	-0.4	103.0	104.9	102.2	-2.0	/	/	/	/	/	/	/
CCn1c(SCC(=O)N2CCCCC2)nnc1-c1ccc(S(=O)(=O)N2CCN(C)CC2)cc1	100.8	-0.2	100.7	100.4	101.9	-1.9	/	/	/	/	/	/	/
CCC(CC)C(=O)NCCc1ccc(OC)cc1	/	0.2	237.7*[activator]	/	/	1.0	/	2.3	97.3	97.4	97.2	98.4	99.4
CC(=O)c1ccc(NC(=O)Nc2ccc(Br)cc2C)cc1	216.5*[activator]	0.4	204.1*[activator]	183.9*[activator]	87.5	4.0	/	0.4	97.8	94.6	100.0	98.6	87.1
Oc1[nH]c(N=C2N=c3ccccc3=N2)c2ccccc12	?	/	34.5*	33.1	57.0*	/	/	-1.4	101.5	97.8	96.9	101.3	60.2

Source: PubChem BioAssay (NMMLSC)
